Assay results from ChEMBL document CHEMBL1125366, “Low molecular weight, non-peptide fibrinogen receptor antagonists” (J Med Chem, 1992).
Square brackets hold non-standard residues; d marks the D form. Peptide text beside a SMILES is read from it. * marks the point of attachment. 3Abz = Nc1cccc(C(=O)O)c1; Boc = CC(C)(C)OC(=O)*

How the values were obtained:
[1] = Inhibition of platelet aggregation in human-platelet rich plasma(h-PRP) induced by adenosine 5'-diphosphate-(ADP); format: functional
Summary of the method: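 Citrated human PRP with serial inhibitor dilutions; aggregation triggered by 10 μM ADP (final) and followed as rate of light transmission change in an aggregometer; plasma from at least four donors.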

[2] = Inhibition of platelet aggregation in human-platelet rich plasma(h-PRP) induced by thrombin; format: functional
Summary of the method: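 Citrated human PRP with serial inhibitor dilutions; aggregation triggered by thrombin at 0.2 unit/mL (final) and followed as rate of light transmission change in an aggregometer; plasma from at least four donors.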

[3] = biological target: T1, Integrin alpha-IIb/beta-3 (Homo sapiens) (UniProt P05106+P08514); experiment: (§1) Inhibition of fibrinogen binding to immobilized fibrinogen receptor; format: protein-complex assay; set-up: reference not given here
[4] = Inhibition of platelet aggregation in human-platelet rich plasma(h-PRP) induced by collagen; format: functional
Summary of the method: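 Citrated human PRP with serial inhibitor dilutions; aggregation triggered by collagen at 2.5 μg/mL (final) and followed as rate of light transmission change in an aggregometer; plasma from at least four donors.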

[5] = biological target: Integrin alpha-V/beta-3 (Homo sapiens) (UniProt P05106+P06756); experiment: Inhibition of fibrinogen binding to immobilized vitronectin receptor; format: protein-complex assay; set-up: reference not given here
[6] = biological target: T1, Integrin alpha-IIb/beta-3 (Homo sapiens); experiment: as §1; format: protein-complex assay

| Structure (SMILES) | IC50 [1] [nM] | IC50 [2] [nM] | Ratio [3] | IC50 [4] [nM] | Ratio [5] | Ratio [6] |
| --- | --- | --- | --- | --- | --- | --- |
| N=C(N)c1ccc(C(=O)NCC(=O)N2CCC(OCC(=O)O)CC2)cc1 | 110 | 90 | 0.008 | 100 | > 8000 |  |
| C[C@@]1(C(=O)N2CCC(OCC(=O)O)CC2)CCCN1C(=O)c1ccc(C(=N)N)cc1 | 13000 | 49000 | 0.37 | 15000 | 12000 |  |
| N=C(N)c1cccc(S(=O)(=O)NCCc2ccc(OCC(=O)O)cc2)c1 | > 200000 | > 200000 |  | > 200000 |  | 24 |
| COC(=O)COc1ccc(C[C@H](C)NS(=O)(=O)c2ccc(C(=N)N)cc2)cc1 |  |  |  | 11000 |  |  |
| N=C(N)c1ccc(C(=O)NCC(=O)c2ccc(OCC(=O)O)cc2)nc1 | 30 | 40 | 0.001 | 20 | > 20000 |  |
| NC(N)=NCCC[C@H](N)C(=O)Nc1cccc(C(=O)NCCC(=O)O)c1 | 51000 | 68000 | 1.3 | 50000 | 900 |  |
| C[C@H](NC(=O)c1ccc(C(=N)N)cn1)C(=O)N1CCC(OCC(=O)O)CC1 | 20 | 30 | 0.0001 | 30 | > 30000 |  |
| CC(C)[C@H](NC(=O)[C@H](CC(=O)O)NC(=O)CNC(=O)[C@@H](N)CCCNC(=N)N)C(=O)O (H-RGDV-OH) | 127000 | 98000 | 0.63 | 151000 | 0.6 |  |
| C[C@H](NC(=O)c1ccc(C(=N)N)cc1)C(=O)N1CCC(OCC(=O)O)CC1 [RO-44-3888] | 50 | 50 | 0.0007 | 70 | > 27000 |  |
| N=C(N)c1ccc(C(=O)NCCCCC(=O)N[C@@H](CC(=O)O)C(=O)N[C@@H](Cc2ccccc2)C(=O)O)cc1 | 200 | 100 | 0.004 | 400 | 280 |  |
| CC(C)[C@H](NC(=O)[C@H](CC(=O)O)NC(=O)CNC(=O)Cc1ccc(C(=N)N)cc1)C(=O)O | 300 | 300 | 0.001 | 500 | 560 |  |
| N=C(N)c1ccc(C(=O)N[C@@H](Cc2ccc(O)cc2)C(=O)N2CCC(OCC(=O)O)CC2)cc1 [LAMIFIBAN] | 30 | 30 | 0.0002 | 20 | 17500 |  |
| CN(CC(=O)c1ccc(OCC(=O)O)c(OCC(=O)O)c1)C(=O)c1ccc(C(=N)N)cc1 | 70 | 60 | 0.0001 | 70 | 37000 |  |
| N=C(N)c1ccc(S(=O)(=O)NCCc2ccc(OCC(=O)O)cc2)cc1 | 15000 | 12000 | 0.2 | 12000 |  |  |
| N=C(N)c1ccc(CC(N)C(=O)Nc2cccc(C(=O)NCCC(=O)O)c2)cc1 (stereo unspecified) | 95000 | 95000 | 10 | 153000 | 2500 |  |
| COc1ccc(CCNC(=O)[C@H](CC(=O)O)NC(=O)CCNC(=O)c2ccc(C(=N)N)cc2)cc1 | 120 | 130 | 0.002 | 100 | 8000 |  |
| C[C@@H](NC(=O)c1ccc(C(=N)N)cc1)C(=O)N1CCC(OCC(=O)O)CC1 | 900 | 1100 | 0.007 | 1100 | > 9000 |  |
| N=C(N)c1ccc(C(=O)N[C@@H](CCCN)C(=O)N2CCC(OCC(=O)O)CC2)cc1 | 100 | 70 | 0.009 | 70 | > 30000 |  |
| COC(=O)COc1ccc(CCNC(=O)c2ccc(C(=N)N)cc2)cc1 | 900 | 500 | 0.45 | 300 | 2300 |  |
| C[C@@H](Cc1ccc(OCC(=O)O)cc1)NS(=O)(=O)c1ccc(C(=N)N)cc1 | 7400 | 9300 | 0.34 | 11000 | 1700 |  |
| N=C(N)c1ccc(C(=O)N[C@@H](CC(=O)O)C(=O)N2CCC(OCC(=O)O)CC2)cc1 | 350 | 380 | 0.02 | 340 | > 30000 |  |
| CC(C)[C@H](NC(=O)[C@H](CC(=O)O)NC(=O)CNC(=O)CCc1ccc(C(=N)N)cc1)C(=O)O |  |  |  | 2300 |  |  |
| N=C(N)NCCC[C@H](N)C(=O)NCC(=O)N[C@@H](CC(=O)O)C(=O)N[C@@H](Cc1ccccc1)C(=O)O (H-RGDF-OH) | 19000 | 21000 | 0.3 | 38000 | 3.5 |  |

More lines, now with the values ahead:

| IC50 [1] [nM] | IC50 [2] [nM] | Ratio [3] | IC50 [4] [nM] | Ratio [5] | Ratio [6] | Structure (SMILES) |
| --- | --- | --- | --- | --- | --- | --- |
| 60 | 70 | 0.0003 | 60 | 4500 |  | N=C(N)c1ccc(C(=O)NCCC(=O)N[C@@H](CC(=O)O)C(=O)N[C@@H](Cc2ccccc2)C(=O)O)cc1 |
| 60 | 50 | 0.002 | 110 |  |  | N=C(N)c1ccc(C(=O)N2CCC[C@H]2C(=O)N2CCC(OCC(=O)O)CC2)cc1 |
| 200 | 500 | 0.0005 | 400 | 8000 |  | N=C(N)c1ccc(C(=O)Nc2cccc(C(=O)NCCC(=O)O)c2)cc1 |
| 1100 | 900 | 0.007 | 900 |  |  | N=C(N)c1ccc(C(=O)NCCC(=O)NCCC(=O)O)cc1 |
| 700 | 700 | 0.002 | 700 | 1700 |  | CC(C)[C@H](NC(=O)[C@H](CC(=O)O)NC(=O)CCCNC(=O)c1ccc(C(=N)N)cc1)C(=O)O |
| 88000 | 135000 | 1 | 142000 | 1 |  | N=C(N)NCCC[C@H](N)C(=O)NCC(=O)N[C@@H](CC(=O)O)C(=O)N[C@@H](CO)C(=O)O |
| 115000 | 103000 | 10.5 | 102000 | > 30000 |  | C[C@H](Cc1ccc(OCC(=O)O)cc1)NS(=O)(=O)c1ccc(C(=N)N)cc1 |
| 4900 | 4400 | 0.06 | 7000 | 250 |  | CC(C)[C@H](NC(=O)[C@H](CC(=O)O)NC(=O)c1cccc(NC(=O)[C@H](CCCN=C(N)N)NC(=O)OC(C)(C)C)c1)C(=O)O (Boc-R[3Abz]DV-OH) |
| 90 | 90 | 0.004 | 130 | 8400 |  | N=C(N)c1ccc(C(=O)NCC(=O)c2ccc(OCC(=O)O)cc2)cc1 |
| > 200000 | > 200000 | > 100 | > 200000 |  |  | CC(C)(Oc1ccc(CCNS(=O)(=O)c2ccc(C(=N)N)cc2)cc1)C(=O)O |
|  |  |  | 9600 |  |  | NCc1ccc(C(=O)Nc2cccc(C(=O)NCCC(=O)O)c2)cc1 |
|  | 78000 | 1 | 76000 | 570 |  | N=C(N)c1ccc(C(=O)NCC(=O)N[C@@H](CC(=O)O)C(=O)N[C@@H](Cc2ccccc2)C(=O)O)cc1 |
| 700 | 500 | 0.02 | 600 | 700 |  | CC(C)[C@H](NC(=O)[C@H](CC(=O)O)NC(=O)CNC(=O)COc1ccc(C(=N)N)cc1)C(=O)O |
| 50 | 20 | 6e-05 | 40 |  |  | N=C(N)c1ccc(C(=O)NCCC(=O)N[C@@H](CC(=O)O)C(=O)N[C@@H](Cc2ccc(O)cc2)C(=O)O)cc1 |
| 800 | 400 | 0.028 | 300 | 1300 |  | N=C(N)c1ccc(C(=O)NCCc2ccc(OCC(=O)O)cc2)cc1 |
